The results in this text go back to ChEMBL document CHEMBL1250551, “Improvement of water-solubility of biarylcarboxylic acid peroxisome proliferator-activated receptor (PPAR) δ-selective partial agonists by disruption of molecular planarity/symmetry” (Bioorg Med Chem, 2010).

Each structure is given as a SMILES string. pEC50: −log10 of the molar value. Converted amounts (≈) assume the structure as drawn. Some results are limits rather than exact numbers.

Series [1] is described as follows: Thermodynamic aqueous solubility of the compound in phosphate buffer at pH 7.4. It counts as physicochemical. The essentials:
(§1)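 Thermodynamic solubility: about 1 mg solid ground in agate mortar, suspended in 1.0 mL of either 1:15 M phosphate buffer pH 7.4 or an equal-volume mix of that buffer with EtOH. Shaken 48 h at 25 °C, filtered (0.22 µm), filtrate diluted in DMF and quantified by reversed-phase HPLC-UV (262–295 nm) against a calibration curve, corrected for dilution.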

Series [2] deals with T1, Peroxisome proliferator-activated receptor gamma (Homo sapiens, UniProt P37231).
T1 sequence (P37231 whole entry): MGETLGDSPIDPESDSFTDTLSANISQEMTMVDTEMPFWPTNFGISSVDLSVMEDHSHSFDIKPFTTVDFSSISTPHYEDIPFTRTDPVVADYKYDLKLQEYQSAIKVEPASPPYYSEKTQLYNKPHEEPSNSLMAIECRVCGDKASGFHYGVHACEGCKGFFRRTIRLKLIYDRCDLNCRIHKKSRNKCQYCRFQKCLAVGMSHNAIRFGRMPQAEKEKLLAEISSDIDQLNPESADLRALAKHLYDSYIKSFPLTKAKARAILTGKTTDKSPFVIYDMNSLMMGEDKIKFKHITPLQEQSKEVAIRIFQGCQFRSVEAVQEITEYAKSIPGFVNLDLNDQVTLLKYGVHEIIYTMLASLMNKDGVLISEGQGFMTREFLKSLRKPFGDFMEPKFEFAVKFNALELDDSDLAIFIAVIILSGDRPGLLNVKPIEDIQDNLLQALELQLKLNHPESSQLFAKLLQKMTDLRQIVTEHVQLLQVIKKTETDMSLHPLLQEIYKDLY
Briefly: Partial agonist activity at human recombinant PPARgamma LBD expressed in HEK293 cells co-transfected with Gal4 assessed as beta-galactosidase activity at 1 uM by luciferase based transactivation assay. It is filed as functional, cell-based.

A short description of series [3]: Thermodynamic aqueous solubility of the compound in 1:15 M of 50% EtOH and phosphate buffer at pH 7.4. It counts as physicochemical. Particulars: for solubility: buffer; for solubility thermodynamic: 50% EtOH and phosphate buffer; call rule not given here. The essentials: as §1
In series [4] the target is T2, Peroxisome proliferator-activated receptor alpha (Homo sapiens, UniProt Q07869).
T2 sequence (Q07869 whole entry): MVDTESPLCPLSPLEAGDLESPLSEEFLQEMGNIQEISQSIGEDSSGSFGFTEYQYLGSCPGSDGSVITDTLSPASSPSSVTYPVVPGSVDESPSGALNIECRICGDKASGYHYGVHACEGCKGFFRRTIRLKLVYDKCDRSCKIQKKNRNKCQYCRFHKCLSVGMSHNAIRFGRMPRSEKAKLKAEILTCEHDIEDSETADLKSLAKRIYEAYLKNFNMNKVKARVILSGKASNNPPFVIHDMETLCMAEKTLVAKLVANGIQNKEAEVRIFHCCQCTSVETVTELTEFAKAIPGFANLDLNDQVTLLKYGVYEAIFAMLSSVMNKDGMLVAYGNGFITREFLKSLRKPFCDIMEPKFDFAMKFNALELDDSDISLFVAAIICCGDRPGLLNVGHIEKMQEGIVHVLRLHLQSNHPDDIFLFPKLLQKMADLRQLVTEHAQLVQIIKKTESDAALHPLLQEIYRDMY
In words: Partial agonist activity at human recombinant PPARalpha LBD expressed in HEK293 cells co-transfected with Gal4 assessed as beta-galactosidase activity at 1 uM by luciferase based transactivation assay. It counts as functional, cell-based. The procedure, abridged: (§2)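 GAL4-hPPAR LBD fusion transactivation: cells co-transfected with CMX-GAL4N-hPPAR LBD receptor plasmid, TK-MH100x4-LUC reporter and CMX β-galactosidase normalization plasmid. Positive controls (fenofibric acid for PPARα; ciglitazone 100 nM for PPARγ) and test compounds added 6 h later; overnight incubation. Luminescence read after luciferin addition; β-galactosidase absorbance at 405 nm used for normalization.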

Series [5] deals with T3, Peroxisome proliferator-activated receptor delta (Homo sapiens, UniProt Q03181).
T3 sequence (Q03181 whole entry): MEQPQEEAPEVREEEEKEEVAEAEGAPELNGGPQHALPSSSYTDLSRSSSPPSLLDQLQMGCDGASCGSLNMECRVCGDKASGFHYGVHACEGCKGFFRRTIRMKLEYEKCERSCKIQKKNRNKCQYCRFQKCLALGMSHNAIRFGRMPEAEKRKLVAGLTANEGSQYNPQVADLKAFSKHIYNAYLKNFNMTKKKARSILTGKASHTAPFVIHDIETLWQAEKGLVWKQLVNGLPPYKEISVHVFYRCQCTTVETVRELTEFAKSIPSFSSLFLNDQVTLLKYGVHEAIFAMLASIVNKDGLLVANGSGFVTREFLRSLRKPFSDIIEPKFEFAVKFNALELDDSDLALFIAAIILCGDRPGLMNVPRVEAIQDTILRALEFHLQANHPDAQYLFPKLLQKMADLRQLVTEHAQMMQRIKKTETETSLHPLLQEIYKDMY
In words: Partial agonist activity at human recombinant PPARdelta LBD expressed in HEK293 cells co-transfected with Gal4 assessed as beta-galactosidase activity at 1 uM by luciferase based transactivation assay. It counts as functional, cell-based. The essentials:
as §2

Series [6] concerns the target T3, Peroxisome proliferator-activated receptor delta. In words: Partial agonist activity at human recombinant PPARdelta LBD expressed in HEK293 cells co-transfected with Gal4 assessed as beta-galactosidase activity by luciferase based transactivation assay. It is filed as functional, cell-based.
The target of series [7] is T2, Peroxisome proliferator-activated receptor alpha. In words: Partial agonist activity at human recombinant PPARalpha LBD expressed in HEK293 cells co-transfected with Gal4 assessed as beta-galactosidase activity by luciferase based transactivation assay. It is filed as functional, cell-based. The procedure, abridged: as §2
The target of series [8] is T4, Peroxisome proliferator-activated receptor alpha (Homo sapiens) (UniProt Q07869).
T4 sequence (whole entry): T2 sequence (Q07869 whole entry)
In words: Partial agonist activity at human recombinant PPARalpha LBD expressed in HEK293 cells co-transfected with Gal4 assessed as beta-galactosidase activity by luciferase based transactivation assay relative to fenofibric acid. It is filed as functional, cell-based. The procedure, abridged:
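GAL4-based reporter system analogous to the PPARδ assay, using a GAL4 DNA-binding domain–PPARα LBD chimera, TK-MH100x4-LUC reporter and CMX β-galactosidase for normalization. Positive control and test compounds were added 6 h after the preceding step and incubated overnight. Luciferase luminescence was read after luciferin addition, and β-galactosidase by absorbance at 405 nm. Efficacy was expressed relative to fenofibric acid.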

Turning to `CCCCOc1ccc(-c2cccc(C(=O)O)c2)cc1CNC(=O)c1ccc(C(F)(F)F)cc1F`, in series [1], the thermodynamic solubility (commonly solubility found after equilibrating the solid with the medium) is less than 1 µg/mL. The EC50 result in series [2] was “Not Active”. Moreover, the solubility (as a rule, the dissolved amount per volume that the medium holds) in series [3] came to 1350 µg/mL (≈ 2760 µM).
Consider `CCCCOc1ccc(-c2ccc(C(=O)O)cc2C)cc1CNC(=O)c1ccc(C(F)(F)F)cc1F`, for which the EC50 entry in series [4] is listed as “Not Active”. Further, the figures for the solubility (thermodynamic) in series [1] and in series [3] were less than 1 µg/mL and 985 µg/mL (≈ 1960 µM), respectively.
Regarding `CCCCOc1ccc(-c2ccc(C(=O)O)nc2)cc1CNC(=O)c1ccc(C(F)(F)F)cc1F`, the EC50 entry in series [4] and in series [2] was “Not Active” throughout.
Turning to `CCCC(=O)Oc1ccc(-c2ccc(C(=O)O)cc2)cc1CNC(=O)c1ccc(C(F)(F)F)cc1F`, in series [5], the EC50 result is on record as “Not Active”.
Turning to `O=C(O)c1ccc(-c2ccc(OCCCO)c(CNC(=O)c3ccc(C(F)(F)F)cc3F)c2)cc1`, the EC50 entry in series [5] is given as “Not Active”.
On to `COCCOc1ccc(-c2ccc(C(=O)O)cc2)cc1CNC(=O)c1ccc(C(F)(F)F)cc1F`, for which, in series [5], the EC50 entry is on record as “Not Active”.
Regarding `CCCCOc1ccc(-c2ccc(C(=O)O)cc2F)cc1CNC(=O)c1ccc(C(F)(F)F)cc1F`, the EC50 entry in series [4] and in series [2] was “Not Active” throughout. In addition, the results for the thermodynamic solubility in series [1] and in series [3] were less than 1 µg/mL and 3220 µg/mL (≈ 6350 µM), respectively.
In the case of `CCCCOc1ccc(-c2ccc(C(=O)O)cn2)cc1CNC(=O)c1ccc(C(F)(F)F)cc1F`, the EC50 result in series [4] and in series [2] was “Not Active” throughout.
For the compound `CCCCOc1ccc(-c2ccc(C(=O)O)o2)cc1CNC(=O)c1ccc(C(F)(F)F)cc1F`, the EC50 result in series [4] and in series [2] was “Not Active” throughout.
Take `CCCCOc1ccc(-c2cncc(C(=O)O)c2)cc1CNC(=O)c1ccc(C(F)(F)F)cc1F`: the figures for the pEC50 in series [6] and in series [7] were 6.66 and 5.40, respectively. Moreover, the solubility (thermodynamic) in series [1] was found to be 7.62 µg/mL (≈ 15.5 µM). Moreover, the EC50 result in series [2] is given as “Not Active”. This compound showed a solubility in series [3] of 9030 µg/mL (≈ 18400 µM).
Regarding `CCCCOc1ccc(-c2ccc(C(=O)O)cc2)cc1CNC(=O)c1ccc(C(F)(F)F)cc1F`, the values for the solubility (thermodynamic) in series [1] and in series [3] were less than 1 µg/mL and 375 µg/mL (≈ 766 µM), respectively. Further, the EC50 result in series [2] is given as “Not Active”.
`CCCCOc1ccc(-c2cccc(C(=O)O)c2C)cc1CNC(=O)c1ccc(C(F)(F)F)cc1F`: the figures for the solubility (thermodynamic) in series [1] and in series [3] were less than 1 µg/mL and 9950 µg/mL (≈ 19800 µM), respectively. Besides, the EC50 entry in series [2] is listed as “Not Active”.
In the case of `CCCCOc1ccc(-c2c(C)ncc(C(=O)O)c2C)cc1CNC(=O)c1ccc(C(F)(F)F)cc1F`, the pEC50 – broadly, −log10 of the EC50, conventionally taken in molar units – in series [6] was 7.12; in series [7] it was 5.38. In addition, the solubility (thermodynamic) in series [1] was 2700 µg/mL (≈ 5210 µM); in series [3], 17700 µg/mL (≈ 34100 µM). Moreover, in series [2], the EC50 entry is “Not Active”. In addition, the Efficacy in series [8] stood at 100%.
For `CCCCOc1ccc(-c2c(F)ccc(C(=O)O)c2F)cc1CNC(=O)c1ccc(C(F)(F)F)cc1F`, in series [6], the pEC50 was 8.24. Moreover, the EC50 entry in series [4] and in series [2] was “Not Active” each time. The compound further came in with a thermodynamic solubility in series [1] of 21.7 µg/mL (≈ 41.3 µM). Moreover, in series [3], the solubility was determined as 10400 µg/mL (≈ 19800 µM).
